# From PubChem
# Most compounds without a hit are left out; they make up all but 2.8% or so of the library.
# m5-HT2A agonist: mouse Htr2a agonists via beta-arrestin recruitment, primary screen, cell-based, luminescence | CHO-K1 mHTR2A beta-arrestin complementation; percent of 30 µM serotonin response | 360,000 tested, 0.66% active | activation, % at 7.6 µM;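 active = activation above a run cutoff, the mean activation of all tested compounds plus 3 SD, cut at about 14% in these data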;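 note: 0% = plate median of compound wells and 100% = 30 µM serotonin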
# MC4R antag cAMP: MC4R antagonists of cAMP signaling, primary screen, cell-based, TR-FRET, antagonist arm of biased-ligand search. Melanocortin receptor 4 (Homo sapiens), P32245. MC4R-expressing cells, MTII-stimulated cAMP, LANCE TR-FRET. inhibition, % at 6.5 µM. 360,000 tested, 0.48% active;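 active = inhibition above its plate's cutoff, the mean of tested wells on that plate plus 3 SD, cut at about 29% in these data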;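 note: 0% = Melanotan II alone and 100% = Melanotan II plus saturating MCL0020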
# Target sequence (P32245 whole entry, looked up): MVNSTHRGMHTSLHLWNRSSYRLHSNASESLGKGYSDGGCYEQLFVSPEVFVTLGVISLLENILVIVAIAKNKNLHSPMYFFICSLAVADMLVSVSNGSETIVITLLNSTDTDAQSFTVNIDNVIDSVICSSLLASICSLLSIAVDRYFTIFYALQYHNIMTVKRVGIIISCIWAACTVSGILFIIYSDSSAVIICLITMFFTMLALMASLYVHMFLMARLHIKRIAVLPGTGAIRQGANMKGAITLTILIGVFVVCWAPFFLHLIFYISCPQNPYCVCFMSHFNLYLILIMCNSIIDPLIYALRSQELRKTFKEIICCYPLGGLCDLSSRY
#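 Assay system: U2OS-MC4R stable cell line; Also added: Melanotan II; Technique: Eu-cAMP/anti-cAMP TR-FRET, emission 671 nm; Times: 30-min compound, 1-h challenge, 1-h detection, room temperature.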
# EBI2 antag: EBI2 receptor antagonists, beta-arrestin recruitment, primary screen, cell-based, luminescence, 7a,25-OHC stimulation, uHTS. G-protein coupled receptor 183 (Homo sapiens), P32249. 7a,25-OHC stimulated. inhibition, % at 5 µM. 360,000 tested, 0.81% active. AID 651636, 2012; in the data active = inhibition above about 38%;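 note: enzyme fragment complementation signal reports receptor beta-arrestin coupling in cells; 0% = agonist plus DMSO wells and 100% = wells without agonist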
# MC4R ag barr: MC4R agonists recruiting beta-arrestin, primary screen, cell-based, luminescence, agonist arm of biased-ligand search. Melanocortin receptor 4 (Homo sapiens), P32245. U2OS MC4R beta-arrestin complementation; percent of melanotan II response, DMSO zero. activation, % at 8.9 µM. 360,000 tested, 0.98% active;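 active = activation above a per-plate cutoff, the mean activation of sample wells on that plate plus 3 SD, cut at about 8% in these data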
# MOR ag counter: OPRM1 agonists via beta-arrestin recruitment, confirmation, counter-screen for mouse HTR2A agonist project, cell-based, luminescence, single concentration; activation, % at 9.3 µM; 2,300 tested, 5.3% active; AID 624380, 2012; shares compounds with m5-HT2A agonist; U2OS OPRM1 beta-arrestin PathHunter; DMSO 0%, DAMGO 9.3 µM 100%;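 active = mean activation above the mean of DMSO-only wells plus 3 SD, cut at about 0.5% in these data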
# HTR2A ag conf: mouse HTR2A agonists, beta-arrestin recruitment, confirmation, cell-based, luminescence, CHO-K1 PathHunter, triplicate; shares compounds with m5-HT2A agonist; DMSO 0%, 30 µM serotonin 100%; activation, % at 7.6 µM; 2,300 tested, 19% active;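 active = mean activation across triplicates above the hit threshold derived in the original primary screen, cut at about 15% in these data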
# * hit, by the source's call; . = no result shown.
SMILES,m5-HT2A agonist,MC4R antag cAMP,EBI2 antag,MC4R ag barr,MOR ag counter,HTR2A ag conf
O=C(COC(=O)C1CC2CCCC(C1)C2=O)NC1CCCCC1 (configuration not stated),7.3,12.4,-1.2,-2.3,.,.
O=C(CN1C(=O)NC2(CCCCC2)C1=O)Nc1cccc(S(=O)(=O)N2CCOCC2)c1,5.3,22.9,-7.0,0.0,.,.
Cc1cc(C)cc(NC(=O)C(C)N2C(=O)c3ccccc3C2=O)c1 (configuration not stated),19.7*,16.8,-3.3,1.0,-0.5,-2.0
CC(=O)N1CCc2cc(C(=O)CN3CCN(c4ccccn4)CC3)ccc21,18.0*,5.3,4.3,-2.4,-0.7,116.5*
C#C[C@]1(O)CCC2C3CCC4=CC(=O)CC[C@@H]4C3CC[C@@]21C (some centres not stated),15.0*,2.3,2.2,0.6,-0.6,3.6
COc1cc(C(=O)O)ccc1O,27.7*,1.1,-9.5,-0.8,-0.6,-0.8
Cc1cc(NCCCCCCCNc2cc(C)nc3cc([N+](=O)[O-])ccc23)c2ccc([N+](=O)[O-])cc2n1,-6.5,6.0,-0.6,-1.5,.,.
CC1CCN(c2nc3c(c(=O)[nH]c(=O)n3C)n2CCSc2ncccn2)CC1,60.1*,1.6,-2.1,-2.0,-0.5,-3.2
CC1(/[N+]([O-])=C\c2ccccc2F)CCCCC1=O (configuration not stated),16.4*,11.0,-7.6,-2.3,-0.1,-1.1
Cc1cc(=O)c(C(=O)Nc2cccc(C(=O)NC3CC3)c2)nn1-c1ccccc1Cl,14.5*,-11.1,-9.7,-0.4,-0.5,-0.4
BrC(=C\c1ccccc1)/C=N/N1CCN(Cc2ccccc2)CC1,19.7*,3.2,6.5,1.2,-0.7,-2.9
Cc1ccc(C(=O)N/C(=C/c2ccc(-c3cccc([N+](=O)[O-])c3)o2)C(=O)NC(C)C)cc1,21.1*,4.2,-23.7,2.7,-0.1,1.1
COc1ccc(N2CCN(c3cc(=O)n(Cc4ccc(F)cc4)c(=O)[nH]3)CC2)cc1,15.5*,-1.7,-0.4,0.2,-0.8,-1.1
Cc1ccc(NC(C(=O)c2ccccc2)c2ccccc2)cc1 (configuration not stated),-6.7,5.0,-2.8,0.4,.,.
Cc1cccc(NC(=O)c2cnc3sccn3c2=O)c1,-0.4,3.5,2.4,0.6,.,.
CC1CCCCN1C(=O)C(=O)c1cn(CC(=O)N2CCCC2)c2ccccc12 (configuration not stated),-2.4,-0.8,-3.1,-0.4,.,.
COc1ccc(-n2c(CN3CCN(Cc4ccccc4)CC3)nc3ccc([N+](=O)[O-])cc3c2=O)c(OC)c1,0.1,16.5,-0.3,0.4,.,.
C=CCn1c(SCc2nc3ccccc3[nH]2)nnc1-c1ccccn1,18.7*,0.8,0.6,-2.0,-0.7,-4.1
CCN(CC)c1ncnc2c1ncn2[C@H]1CN(Cc2ccc(OC)cc2)C[C@@H](CO)O1,7.0,10.7,5.6,-1.5,.,.
Cc1ccc2nc(NC(=O)CN3C(=O)C4CC=CCC4C3=O)sc2c1 (configuration not stated),3.9,6.2,1.8,-0.3,.,.
Clc1ccc(CN2CCN(c3ccccc3)CC2)cn1,22.1*,-6.2,-7.0,-0.5,-0.4,80.7*
O=C(O)CN1C(=O)/C(=C/C=C/c2ccccc2)SC1=S,3.2,-13.2,-3.3,-3.9,.,.
CCC(C)NC(=O)C1CCN(S(=O)(=O)c2cc([N+](=O)[O-])ccc2Cl)CC1 (configuration not stated),24.1*,-13.1,0.0,2.0,0.2,-2.0
Cc1ccc(CNC(=O)C2CC(=O)OC23CCCC3)c(C)c1 (configuration not stated),16.1*,-9.2,14.2,4.1,-0.3,0.8
COc1ccc(N2CCN(C(=O)COC(=O)CC(NC(N)=O)c3ccc(Cl)cc3)CC2)cc1 (configuration not stated),-3.7,1.5,-4.6,-0.5,.,.
SMILES,m5-HT2A agonist,MC4R antag cAMP,EBI2 antag,MC4R ag barr,MOR ag counter,HTR2A ag conf
CCN(CC(=O)Nc1ccc2c(c1)OCCO2)C(=O)/C=C/c1cc(Br)ccc1OC,-2.2,-5.5,4.4,1.8,.,.
CCSc1ccc([C@@H]2[C@H]3C(=O)N(C)C(=O)[C@H]3[C@]3(C(=O)OC)CCCCN23)cc1,16.8*,0.6,5.2,0.5,-0.4,-2.6
CC1(C)N=C(c2ccccc2)C(c2ccccc2)=N1,3.2,-4.7,6.0,-2.4,.,.
Cc1cccc(NC(=O)c2cnc3ccccn3c2=O)c1,26.2*,8.6,-0.2,3.1,-0.7,-1.5
Cc1ccc(S(=O)(=O)NC(=O)c2cc(C)n(C3CC3)c2C)cc1,0.8,3.0,0.9,-0.3,.,.
CCOC(=O)C(Cc1ccc(NC(C)=O)cc1)N1C(=O)c2ccccc2C1=O (configuration not stated),-1.2,4.6,0.0,-0.1,.,.
Cc1cc(NC(=O)CSc2nnc(-c3ccc(S(=O)(=O)N4CCCC4)cc3)n2C)no1,18.4*,10.8,2.5,-1.5,-0.7,-4.7
CCOC(=O)N1CCN(C(c2ccc(F)cc2)c2sc3nc(C)nn3c2O)CC1 (configuration not stated),32.0*,13.2,-5.1,1.5,-0.7,-3.2
COc1ccccc1CNCC(=O)Nc1ccccc1-n1cccc1,16.0*,4.7,-5.5,-0.9,-0.1,7.8
O=C(Cc1cccc(NC(=O)C2CCCN(C(=O)C3CCC3)C2)c1)Nc1ccc(C(=O)N2CCOCC2)cc1 (configuration not stated),29.2*,8.2,-7.8,-0.9,-0.6,-6.3
COc1ccc([C@H]2C[C@@H](n3cc(-c4ccc(F)cc4)nn3)[C@H](O)CN2C(=O)C2CCCCC2)cc1,-7.4,11.9,15.1,0.6,.,.
COc1ccc(NC(=O)c2cc([N+](=O)[O-])ccc2O)cc1,14.9*,12.9,5.6,0.1,-0.5,-3.2
O=C1CC(c2ccccc2)=NN1c1ccccc1,14.8*,4.4,8.8,-1.7,-0.6,-1.9
NC(Cc1ccccc1)c1csc(NC(=O)Nc2ccccc2Oc2ccccc2)n1 (configuration not stated),-1.5,5.2,-20.2,5.1,.,.
Cc1ccc(S(=O)(=O)c2nc(-c3ccc(F)cc3)oc2SCC(=O)NCC2CCCO2)cc1 (configuration not stated),14.9*,0.7,0.2,-1.1,-0.7,-3.0
